# Measured values collected from several papers.
# Cell line: Vero
# Effect on: cell growth or viability
Compound,method,time,IC50
O=C1C[C@@H](c2ccccc2)Oc2c(Cc3ccccc3O)c(O)c(Cc3ccccc3O)c(O)c21,MTT,72 h,48.7 µM
CO[C@H]1[C@H](O[C@H]([C@H]2O[C@@H](n3ccc(=O)[nH]c3=O)[C@H](O)[C@@H]2O)[C@H](NCCCNC(=O)[C@@H](NC(=O)[C@@H](NC(=O)N[C@H](C(=O)O)C(C)C)[C@@H]2CCN=C(N)N2)[C@@H](O)C(C)C)C(=O)O)O[C@H](CN)[C@H]1O,WST-1,,> 35 µM
COc1cccc2c1C(=O)c1c(O)c3c(c(O)c1C2=O)C[C@@](O)(C(=O)CO)C[C@@H]3O[C@H]1C[C@H](N)[C@H](O)[C@H](C)O1,MTT,72 h,2.1 µM
NC1=NC(=NS(=O)(=O)c2ccc(N)cc2)NC(=O)C1N=Nc1ccccc1C(=O)O (stereo not shown),MTT,72 h,57.4 µM
C/C(=N/NC(=O)c1cn(-c2ccccc2)nc1-c1ccc(Cl)cc1)c1c(O)cc(C)oc1=O,MTT,48 h,102 µM
O=C1[C@H](CC[C@H](O)c2ccc(F)cc2)[C@@H](c2ccc(O)cc2)N1c1ccc(F)cc1,MTT,72 h,36.5 µg/mL
C[C@@H]1C[C@H]2[C@@H]3CCC4=CC(=O)C=C[C@]4(C)[C@@]3(F)[C@@H](O)C[C@]2(C)[C@@]1(O)C(=O)CO,MTT,48 h,80.1 µM
NC1=NN(C(=O)C=Cc2ccccc2)C(=O)C1N=Nc1ccccc1C(=O)O (stereo not shown),MTT,72 h,59.7 µM
C/C(=N/NC(=O)c1cn(-c2ccccc2)nc1-c1ccccc1)c1c(O)cc(C)oc1=O,MTT,48 h,664 µM
CO[C@H]1[C@H](O[C@H]([C@H]2O[C@@H](n3ccc(=O)[nH]c3=O)[C@H](O)[C@@H]2O)[C@H](NCCCNC(=O)[C@@H](NC(=O)[C@@H](NC(=O)N[C@H](C(=O)O)C(C)C)[C@@H]2CCN=C(N)N2)[C@@H](OC(=O)CCCCCCCCCCCCN(O)C(=N)N)C(C)C)C(=O)O)O[C@H](CN)[C@H]1O,WST-1,,> 35 µM
